Source: PubChem BioAssay AID602269 (Broad Institute, 2012)
Results filed as inconclusive are left out. Calls of active or inactive are those of the source.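 Rule for the calls: active = active in every separate test run, each with half-maximal potency at or below twice its top valid dose; inconclusive = test runs disagree, or a flat partial drop, or poor fit; inactive = inactive in every test run, including signal rising instead.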

tested on: R4-3T3 NIH3T3 HSF-1 GFP / Tet-On RFP fluorescence, 48 h; assay: GFP reporter loss versus dox-driven RFP – NIH3T3 R4-3T3 cells, dry powder, dose response (AID 602269); settings: not given
Summary of the method: (§1)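 Assay system: Engineered NIH3T3 cells, HSF-1 GFP plus doxycycline-inducible RFP | Timing: 2 h 42 °C shock, then 48 h 37 °C | Detection: Bottom-read fluorescence, GFP ex 485/em 535 nm, RFP ex 550/em 595 nm | Controls: Didemnin B 400 nM as positive control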

| Compound | AC50 [µM] |
| --- | --- |
| O=C(CCl)N1CCCC1c1ccc2c(c1)OCCO2 (stereo unspecified) | 1.18 |
| CC(C)(C)C(=O)NC(=S)NNC(=O)c1sc2ccccc2c1Cl | 4.55 |
| CC1=NNC(=O)/C1=C\c1cn(-c2ccccc2)nc1-c1ccc(Cl)cc1 | 1.27 |
| O=C1C=C(NCCN2CCOCC2)C(=O)c2cnccc21 | 2.28 |
| Oc1ccc(Br)cc1/C=N/Nc1ccccn1 | 0.994 |

tested on: not listed separately; assay: as above; settings: R4-3T3 NIH3T3 HSF-1 GFP / Tet-On RFP fluorescence, 48 h; at 26 µM (top of the series)
Summary of the method: as §1

| Compound | activity change, negative = inhibition |
| --- | --- |
| CCc1ccc(NC(=O)C2C3CCC(O3)C2C(=O)O)cc1 (stereo unspecified) | -14.3% (inactive) |
